Test results: ChEMBL document CHEMBL1139453, “Potent inhibitors of the Plasmodium falciparum enzymes plasmepsin I and II devoid of cathepsin D inhibitory activity” (J Med Chem, 2004)

Legend:
Plasmepsin II = Plasmepsin II (Plasmodium falciparum, UniProt P46925); experiment: Inhibitory activity against protease plasmepsin-2 (Plm II) of Plasmodium falciparum
Procedure, shortened: (§1)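 Plm II: 3 nM pro-enzyme, pro-sequence cleaved by 40 min room-temperature preincubation; Plm I amount matched to similar activity. Buffer 100 mM sodium acetate pH 4.5, 10% glycerol, 0.01% Tween 20. Inhibitor (up to 1500 nM Plm I, 2500 nM Plm II; 1% DMSO final), then 3 μM FRET substrate; fluorescence over 10 min. Competitive Langmuir IC50 converted to Ki via Michaelis–Menten Km.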

Cathepsin D [1] = molecular target: T1, Cathepsin D (Homo sapiens, UniProt P07339); experiment: Inhibitory activity against human Cathepsin D; Range
Procedure, shortened: (§2)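 Human liver Cat D, 50 ng/mL pro-form, activated 20 min at 37 °C in 100 mM sodium acetate pH 4.5, 10% glycerol, 0.01% Tween 20. Inhibitor (tested up to 2000 nM, final DMSO 1%) added before 3 μM DABCYL-Glu-Arg-Nle-Phe-Leu-Ser-Phe-Pro-EDANS. Fluorescence rise followed 10 min. IC50 from Langmuir fit assuming competitive inhibition; Ki = IC50/(1+[S]/Km).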

Plasmodium falciparum [2] = experiment: In vitro percent inhibition of Plasmodium falciparum 3D7 in human erythrocyte at 5 uM; type: functional
Procedure, shortened: (§3)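 Synchronous P. falciparum 3D7 early trophozoites (~1% haematocrit, 1% parasitaemia) in human erythrocytes, labelled with [3H]hypoxanthine 10 μCi mL⁻¹; compound added (1–5 μM final, DMSO up to 1% v/v), 30 h at 37 °C in gassed boxes to schizont stage. Filter-harvested, β-counted; radioactivity relative to DMSO-only wells; four independent experiments per concentration.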

Plasmepsin I = Plasmepsin I (Plasmodium falciparum, UniProt P39898); experiment: Inhibitory activity against protease plasmepsin-1 (Plm I) of Plasmodium falciparum; procedure, shortened: as §1
Cathepsin D [3] = molecular target: T1, Cathepsin D; experiment: Inhibitory activity against human cathepsin D; procedure, shortened: as §2
Plasmodium falciparum [4] = experiment: Percent inhibition for Plasmodium falciparum at 5 uM; type: functional; procedure, shortened: as §3

Chain of Plasmepsin I (P39898 whole entry): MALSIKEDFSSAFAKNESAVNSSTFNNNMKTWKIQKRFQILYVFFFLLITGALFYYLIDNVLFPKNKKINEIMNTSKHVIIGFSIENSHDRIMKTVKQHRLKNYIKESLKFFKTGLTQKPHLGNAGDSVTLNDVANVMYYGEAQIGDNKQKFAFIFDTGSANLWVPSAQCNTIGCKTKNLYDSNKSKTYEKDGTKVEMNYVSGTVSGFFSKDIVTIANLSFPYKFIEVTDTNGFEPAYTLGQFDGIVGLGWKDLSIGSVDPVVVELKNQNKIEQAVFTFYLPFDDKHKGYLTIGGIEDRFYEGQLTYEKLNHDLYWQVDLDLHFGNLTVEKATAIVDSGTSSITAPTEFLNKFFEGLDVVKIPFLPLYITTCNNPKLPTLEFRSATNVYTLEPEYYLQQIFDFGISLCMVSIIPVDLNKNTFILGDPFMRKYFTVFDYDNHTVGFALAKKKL
T1 sequence (P07339 65-162 limits assumed): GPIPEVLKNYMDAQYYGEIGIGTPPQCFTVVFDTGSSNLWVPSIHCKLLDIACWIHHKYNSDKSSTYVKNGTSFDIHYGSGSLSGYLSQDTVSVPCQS
T1 sequence (P07339 169-412 limits assumed): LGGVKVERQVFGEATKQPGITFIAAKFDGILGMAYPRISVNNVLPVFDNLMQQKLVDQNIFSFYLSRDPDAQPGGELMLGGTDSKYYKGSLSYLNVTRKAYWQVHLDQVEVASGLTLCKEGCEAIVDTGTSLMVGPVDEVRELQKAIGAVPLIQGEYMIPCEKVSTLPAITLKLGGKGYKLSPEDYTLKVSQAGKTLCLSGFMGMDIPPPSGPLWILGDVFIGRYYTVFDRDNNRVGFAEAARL
Chain of Plasmepsin II (P46925 whole entry): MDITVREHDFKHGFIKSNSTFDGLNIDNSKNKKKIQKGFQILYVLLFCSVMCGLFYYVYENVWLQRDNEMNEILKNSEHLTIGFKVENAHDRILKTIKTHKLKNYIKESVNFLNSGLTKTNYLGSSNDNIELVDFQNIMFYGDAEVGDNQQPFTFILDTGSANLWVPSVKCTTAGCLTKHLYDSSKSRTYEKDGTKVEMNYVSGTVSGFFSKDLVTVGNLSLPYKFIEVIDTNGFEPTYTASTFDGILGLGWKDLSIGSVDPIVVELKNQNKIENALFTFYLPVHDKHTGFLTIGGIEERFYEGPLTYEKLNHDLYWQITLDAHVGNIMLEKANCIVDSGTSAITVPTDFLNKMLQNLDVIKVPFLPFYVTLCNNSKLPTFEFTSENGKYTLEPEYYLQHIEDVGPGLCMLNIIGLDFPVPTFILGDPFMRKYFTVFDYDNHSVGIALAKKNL

| SMILES | Ki (Plasmepsin II) | Ki (Cathepsin D [1]) | Ki (Plasmepsin I) | Ki (Cathepsin D [3]) | inhibition at 5 µM (Plasmodium falciparum [2]) | inhibition at 5 µM (Plasmodium falciparum [4]) |
| --- | --- | --- | --- | --- | --- | --- |
| C=CCO[C@@H](CN[C@H]1c2ccccc2C[C@H]1O)[C@H](O)[C@@H](O)[C@@H](OCC=C)C(=O)N[C@H]1c2ccccc2C[C@H]1O | > 2500 nM | > 2000 nM | > 1500 nM | – | 50% | – |
| CC(C)[C@H](NC(=O)CCc1c[nH]c2ccccc12)C(=O)N[C@@H](Cc1ccccc1)[C@@H](O)CN[C@@H](Cc1ccc(-c2ccccc2)cc1)C(N)=O | 11 nM | – | 2.6 nM | 30 nM | – | 56% |
| CC(=O)c1ccc(/C=C/CO[C@@H](C(=O)N[C@H]2c3ccccc3C[C@H]2O)[C@H](O)[C@@H](O)[C@@H](OC/C=C/c2ccc(C(C)=O)cc2)C(=O)N[C@H]2c3ccccc3C[C@H]2O)cc1 | 6 nM | – | 0.8 nM | > 2000 nM | 78% | – |
| C=CCO[C@@H](C(=O)N[C@H](C(=O)NC)C(C)C)[C@H](O)[C@@H](O)[C@@H](OCC=C)C(=O)N[C@H](C(=O)NC)C(C)C | 4100 nM | – | – | – | – | – |
| C=CCO[C@@H](C(=O)N[C@H]1c2ccccc2C[C@H]1O)[C@H](O)[C@@H](O)[C@@H](OCC=C)C(=O)N[C@H]1c2ccccc2C[C@H]1O | 96 nM | – | 163 nM | > 2000 nM | 0% | – |
| O=C(N[C@H]1c2ccccc2C[C@H]1O)[C@H](OC/C=C/c1ccccc1)[C@H](O)[C@@H](O)[C@@H](OC/C=C/c1ccccc1)C(=O)N[C@H]1c2ccccc2C[C@H]1O | 29 nM | – | 1.4 nM | > 2000 nM | – | – |
| Cc1noc(C)c1/C=C/CO[C@@H](C(=O)N[C@H]1c2ccccc2C[C@H]1O)[C@H](O)[C@@H](O)[C@@H](OC/C=C/c1c(C)noc1C)C(=O)N[C@H]1c2ccccc2C[C@H]1O | 181 nM | – | 23 nM | > 2000 nM | – | – |
| O=C(N[C@H]1c2ccccc2C[C@H]1O)[C@H](OCc1ccccc1)[C@H](O)[C@@H](O)[C@@H](OCc1ccccc1)C(=O)N[C@H]1c2ccccc2C[C@H]1O | 85 nM | – | 25 nM | > 2000 nM | – | – |
| COC(=O)/C=C/C=C/CO[C@@H](C(=O)N[C@H]1c2ccccc2C[C@H]1O)[C@H](O)[C@@H](O)[C@@H](OC/C=C/C=C/C(=O)OC)C(=O)N[C@H]1c2ccccc2C[C@H]1O | 8.9 nM | – | 3.7 nM | > 2000 nM | 51% | – |
| C#C/C=C/CO[C@@H](C(=O)N[C@H]1c2ccccc2C[C@H]1O)[C@H](O)[C@@H](O)[C@@H](OC/C=C/C#C)C(=O)N[C@H]1c2ccccc2C[C@H]1O | 37 nM | – | 32 nM | > 2000 nM | – | – |
| O=C(N[C@H]1c2ccccc2C[C@H]1O)[C@H](OC/C=C/c1ccc(F)cc1)[C@H](O)[C@@H](O)[C@@H](OC/C=C/c1ccc(F)cc1)C(=O)N[C@H]1c2ccccc2C[C@H]1O | 59 nM | – | 2.5 nM | > 2000 nM | – | – |
| O=C(N[C@H]1c2ccccc2C[C@H]1O)[C@H](OC/C=C/c1ccsc1)[C@H](O)[C@@H](O)[C@@H](OC/C=C/c1ccsc1)C(=O)N[C@H]1c2ccccc2C[C@H]1O | 15 nM | – | 1.3 nM | > 2000 nM | – | – |

Continued by falling Ki (Plasmepsin II), values first:

| Ki (Plasmepsin II) | Ki (Cathepsin D [1]) | Ki (Plasmepsin I) | Ki (Cathepsin D [3]) | SMILES | inhibition at 5 µM (Plasmodium falciparum [2]) | inhibition at 5 µM (Plasmodium falciparum [4]) |
| --- | --- | --- | --- | --- | --- | --- |
| 3800 nM | – | – | – | CNC(=O)[C@@H](NC(=O)[C@H](OCc1ccccc1)[C@H](O)[C@@H](O)[C@@H](OCc1ccccc1)C(=O)N[C@H](C(=O)NC)C(C)C)C(C)C | – | – |
| 130 nM | – | 37 nM | > 2000 nM | C[Si](C)(C)C#C/C=C/CO[C@@H](C(=O)N[C@H]1c2ccccc2C[C@H]1O)[C@H](O)[C@@H](O)[C@@H](OC/C=C/C#C[Si](C)(C)C)C(=O)N[C@H]1c2ccccc2C[C@H]1O | – | – |
| 129 nM | – | 5.8 nM | > 2000 nM | Cc1ccc(/C=C/CO[C@@H](C(=O)N[C@H]2c3ccccc3C[C@H]2O)[C@H](O)[C@@H](O)[C@@H](OC/C=C/c2ccc(C)cc2)C(=O)N[C@H]2c3ccccc3C[C@H]2O)cc1 | – | – |
| 47 nM | – | 27 nM | > 2000 nM | O=C(N[C@H]1c2ccccc2C[C@H]1O)[C@H](OC/C=C/Br)[C@H](O)[C@@H](O)[C@@H](OC/C=C/Br)C(=O)N[C@H]1c2ccccc2C[C@H]1O | – | – |
| 41 nM | – | 7.2 nM | > 2000 nM | O=C(N[C@H]1c2ccccc2C[C@H]1O)[C@H](OC/C=C/C#Cc1ccccc1)[C@H](O)[C@@H](O)[C@@H](OC/C=C/C#Cc1ccccc1)C(=O)N[C@H]1c2ccccc2C[C@H]1O | – | – |
| 15 nM | – | 4.4 nM | > 2000 nM | O=C(N[C@H]1c2ccccc2C[C@H]1O)[C@H](OC/C=C/C=C/c1ccccc1)[C@H](O)[C@@H](O)[C@@H](OC/C=C/C=C/c1ccccc1)C(=O)N[C@H]1c2ccccc2C[C@H]1O | – | – |
| 14 nM | – | 0.5 nM | > 2000 nM | O=C(N[C@H]1c2ccccc2C[C@H]1O)[C@H](OC/C=C/c1ccc2c(c1)OCO2)[C@H](O)[C@@H](O)[C@@H](OC/C=C/c1ccc2c(c1)OCO2)C(=O)N[C@H]1c2ccccc2C[C@H]1O | 61% | – |
| 13 nM | – | 8.4 nM | > 2000 nM | COc1ncc(/C=C/CO[C@@H](C(=O)N[C@H]2c3ccccc3C[C@H]2O)[C@H](O)[C@@H](O)[C@@H](OC/C=C/c2cnc(OC)nc2OC)C(=O)N[C@H]2c3ccccc3C[C@H]2O)c(OC)n1 | 2% | – |
